In the library only some 4% were active in any assay of this set; here they are far more common.
H9c2 protect: myocardial damage modulation in H9c2 cells | H9c2 cardiomyocytes, H2O2 injury protection, ATPLite, 2 h | protection from H2O2 cell death, % at 20 µM | AID 588492 | 0.63% of 360,000 active;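 active means compounds giving at least 50% protection of heart cells from peroxide-induced death in the single-dose screen, raw or plate-pattern-corrected value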;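 further: 0% = DMSO wells with peroxide and 100% = DMSO wells without peroxide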
GRIN3A LBD mod: NR3A (human) ligand-binding domain modulation; Tm shift relative to glycine control, % at 25 µM; NR3A LBD differential scanning fluorimetry, Tm shift; 0% = protein alone, 100% = glycine-bound protein; 2.5% of 340,000 active; AID 1259313;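 active means melting temperature shift of at least 10% of the positive control shift, at one fixed dose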
SENP1 inh: SENP1 (human) catalytic domain inhibition | inhibition, % at 10 µM | Q9P0U3 | AID 624204 | recombinant SENP1 catalytic domain, CyPet-SUMO1-YPet FRET cleavage | 0.21% of 360,000 active;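 active means inhibition at least 30% at 10 µM, raw YFP signal under a set limit, fluorescence ratio 0.5 to 1.5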;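 further: 0% = enzyme with DMSO and 100% = no enzyme wells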
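System: Recombinant human SENP1 catalytic domain, His6-tagged | Incubation: Enzyme reaction for 50 min at room temperature, dark | Medium: Tris pH 8 with BME, BSA, NP40 and catalase | Also added: 25 nM SUMO1 FRET substrate | Compound: 10 µM single point, 0.5% DMSO | Measured by: FRET fluorescence in CFP and YFP emission channels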
hiPSC survival: enhancers of human iPSC single-cell survival; hiPSC single-cell survival, ATPlite luminescence; 100% = ROCK inhibitor wells, 0% = DMSO; survival enhancement, % at 20 µM; 0.044% of 360,000 active; in the data active means survival enhancement above about 18%;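 further: cells exposed to compounds for 16 hours before the ATP read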
Arrestin-AP2 inh: human beta-arrestin and AP2 interaction inhibition. inhibition, % at 10 µM. FITC-arrestin peptide / GST-AP2 beads, flow cytometry; AP2 beta2 appendage carries R879A mutation. AID 504490. 0.31% of 340,000 active;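 active means inhibition above a set limit, near 3 SD of compounds lacking own fluorescence, cut at about 54% in these data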;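 further: plate controls were DMSO wells for no effect and 5 µM unlabelled arrestin peptide for full effect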
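Material – AP2 appendage R879A on GSH beads · Buffer or medium – PBS with 0.05% Tween 20 and 0.1% BSA · Probe or stimulus – fluorescein-tagged arrestin peptide at 50 nM final · Incubation – compound with beads 12 min RT, then probe 1 h RT · Detection – high-throughput flow cytometry of beads, ex 488, em 535 nm · Evaluation – percent response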
FAS TE block: FAS thioesterase (human) inhibition | AID 602261 | inhibition, % at 15 µM | recombinant FAS-TE, OMFH fluorogenic substrate, fluorescence endpoint | 0.67% of 360,000 active | P49327;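 active means compounds whose normalised, plate-corrected inhibition of enzyme fluorescence in the single-dose primary screen is 50% or more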;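 further: 0% = DMSO with enzyme and 100% = substrate without enzyme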
Arr AP2 CP1: inhibitors of human beta-arrestin and AP2 interaction; shares compounds with Arrestin-AP2 inh; GST-AP2 beads, FITC arrestin peptide binding, flow cytometry; GST-fused beta2-adaptin appendage, R879A mutant; inhibition, % at 10 µM; 2% of 1,300 active;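 active means inhibition above a set limit, roughly 3 SD of non-fluorescent compound noise, cut at about 38% in these data; inactive means inhibition at or below that limit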;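 further: loss of bead fluorescence from 50 nM FITC arrestin peptide bound to appendage; 0% = negative control wells and 100% = excess unlabelled arrestin peptide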
Target sequence (P63010 whole entry, looked up, the tested form may be a part, one chain of several): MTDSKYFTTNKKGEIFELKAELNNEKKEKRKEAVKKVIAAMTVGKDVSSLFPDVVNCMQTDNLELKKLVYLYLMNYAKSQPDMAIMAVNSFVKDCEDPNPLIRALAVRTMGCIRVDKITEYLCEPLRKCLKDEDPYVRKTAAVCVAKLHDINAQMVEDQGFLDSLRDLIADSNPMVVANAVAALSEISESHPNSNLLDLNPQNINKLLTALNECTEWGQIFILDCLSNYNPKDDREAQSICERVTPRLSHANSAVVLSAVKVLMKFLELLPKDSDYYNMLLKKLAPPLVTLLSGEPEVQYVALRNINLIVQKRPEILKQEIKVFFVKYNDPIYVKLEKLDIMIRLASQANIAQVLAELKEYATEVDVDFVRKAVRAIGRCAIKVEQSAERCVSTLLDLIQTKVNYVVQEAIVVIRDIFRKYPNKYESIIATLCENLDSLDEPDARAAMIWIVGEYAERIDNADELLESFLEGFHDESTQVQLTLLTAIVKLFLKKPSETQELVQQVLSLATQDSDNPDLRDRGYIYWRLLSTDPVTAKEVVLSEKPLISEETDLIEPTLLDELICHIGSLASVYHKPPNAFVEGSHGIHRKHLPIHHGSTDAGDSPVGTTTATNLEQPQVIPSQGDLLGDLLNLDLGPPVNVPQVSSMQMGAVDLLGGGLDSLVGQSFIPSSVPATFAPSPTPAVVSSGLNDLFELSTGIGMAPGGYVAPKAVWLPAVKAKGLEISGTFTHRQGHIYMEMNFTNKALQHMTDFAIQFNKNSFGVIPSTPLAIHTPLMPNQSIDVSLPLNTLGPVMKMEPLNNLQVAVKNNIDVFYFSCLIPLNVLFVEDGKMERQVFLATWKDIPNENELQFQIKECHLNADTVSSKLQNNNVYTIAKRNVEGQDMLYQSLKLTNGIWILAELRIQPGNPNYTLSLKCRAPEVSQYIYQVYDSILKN
GST-FITC bead: counter-screen for beta-arrestin AP2 inhibitors: GST-GSH bead binding; inhibition, % at 10 µM; 2% of 1,300 active; shares compounds with Arrestin-AP2 inh; GST-fluorescein binding to GSH beads, fluorescence;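 active means inhibition above 50%, about 3 SD of the inhibition seen with non-fluorescent compounds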;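 further: fluorescein maleimide labelled GST captured on 4 micron glutathione beads; higher means more loss of bead fluorescence from quenching or blocked binding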
* = called active by the depositor; . = no result shown.

SMILES	H9c2 protect	GRIN3A LBD mod	SENP1 inh	hiPSC survival	Arrestin-AP2 inh	FAS TE block	Arr AP2 CP1	GST-FITC bead
O=C(c1nn2c(C(F)(F)F)cc(-c3ccco3)nc2c1Br)N1CCCc2ccccc21	-13.2	-3.5	-21.1	-0.9	-0.2	13.5	.	.
O=C1C(Cl)=C(N2CCCCC2)C(=O)C(Cl)=C1c1cnc(N2CCCCC2)s1	3.7	-52.2	-22.1	-0.8	98.1*	78.4*	67.6*	18.2
O=C(Nc1ccccc1)c1cc([N+](=O)[O-])ccc1N1CCCCC1	-6.5	-5.9	-2.3	1.4	24.1	47.2	.	.
O=C(Nc1ccc(F)c(Cl)c1)C1Cc2c(-c3cccc(F)c3)ccnc2O1 (centres undefined)	-3.9	.	0.3	-2.3	.	39.6	.	.
CC(C)CC1C(=O)N(Cc2cn(Cc3ccco3)nn2)CCS(=O)(=O)N1Cc1ccc(-c2cccc(N(C)C)c2)cc1 (centres undefined)	-15.8	.	-0.7	-1.9	.	27.5	.	.
COCC(=O)N1CCC(c2nc3ccccc3[nH]2)CC1	3.8	.	1.3	-0.6	.	-9.2	.	.
O=c1[nH]c(=O)n2ncnc2[nH]1	3.4	.	1.3	4.2	.	-6.3	.	.
Cc1ccc(NC(=O)Nc2cnccn2)c(C)c1	-5.6	0.1	2.1	-0.4	-0.1	1.2	-8.5	-1.1
COc1ccc(C(C(=O)NCC2CCCO2)N(Cc2ccccc2)C(=O)c2snc(C(N)=O)c2N)cc1OC (centres undefined)	6.4	1.2	-6.2	1.0	-24.8	-1.7	.	.
CC1=C(C(=O)N(C(C)C)C(C)C)CC(CC(=O)NCCc2ccccn2)C(=O)N1CCCN1CCCC1=O (centres undefined)	7.4	.	0.9	1.0	.	-8.1	.	.
Cc1c(Cl)cccc1NC(=O)CNC(=O)CCCc1nc2ccccc2c(=O)[nH]1	34.5	-2.1	0.1	0.9	-7.3	0.6	.	.
Cc1cccc(NC(=O)c2cccc(S(=O)(=O)Nc3ccccc3C(=O)O)c2)c1	0.7	-0.7	0.8	-0.5	57.6*	-3.7	-7.9	-7.3
Cc1nc(-c2ccccc2)c(-c2ccccc2)[nH]1	2.2	-1.9	1.1	-0.7	27.0	-0.7	.	.
COc1ccc(C(=O)c2[nH]c(N)c(C(=O)NCCc3c[nH]c4ccccc34)c2-c2ccc(OC)c(OC)c2)cc1	.	.	-6.9	0.5	.	7.4	.	.
COCCNC(=S)NCc1ccc2[nH]c3c(c2c1)CCCC3	-6.3	-5.8	-16.1	2.0	-5.1	-3.8	.	.
CCNc1ccc2noc3c2c1C(=O)c1ccccc1-3	45.1	-513.2	70.4	-0.2	62.9*	-155.5	33.6	91.0*
CCCCNC(=O)C1(C)CCN1C(=O)c1ccc(OC)c(F)c1 (centres undefined)	4.3	.	0.7	-1.5	.	-1.0	.	.
CCNC(=S)Nc1cc(C)ccn1	-2.7	-9.9	1.1	-1.0	-49.4	-1.4	.	.
Clc1ccc(OCc2nnnn2-c2ccccc2)cc1	-3.1	1.7	0.0	1.3	73.2*	15.5	4.6	-4.8
COc1ccc2c(c1)S/C(=C\C(=O)c1ccncc1)N2C	-15.2	-10.8	6.5	-0.7	91.4*	-7.4	4.8	-2.3
O=C(NN=C1CCCCCC1)c1cc2ccccc2cc1O	13.8	-2.0	-30.1	-0.3	-10.5	-1.2	.	.
CCOc1ccc(C(=O)NCC(=O)NNC(=O)C2COc3ccccc3O2)cc1OCC (centres undefined)	-0.2	-1.8	0.6	2.1	65.1*	-3.8	1.4	-20.5
CCOC(=O)CNC(=O)N1C[C@H]2CON(C)[C@H]2C[C@H]1c1ccccc1Br	10.4	.	1.3	-1.8	.	-5.0	.	.
CC1CC(C)CN(CCCNC(=O)c2cc3c(=O)[nH]c4ccccc4c3n2C)C1 (centres undefined)	10.6	0.5	-0.1	-1.5	60.3*	-5.0	-8.3	-12.0
CC1CCCC(NC(=O)CN2CCN(S(=O)(=O)c3ccc(Br)s3)CC2)C1C (centres undefined)	-6.2	1.0	1.3	0.3	63.6*	13.8	-12.4	-7.7
Cc1[nH]c2ccccc2c1-c1csc(NC(=O)CN2CCOCC2)n1	3.2	-1.7	-3.2	0.1	56.7*	-2.3	-2.3	4.6

From PubChem BioAssay
